The sample as a whole holds a higher share of hits than the screen did.
CHOP inhibitor – CHOP inhibition in unfolded protein response; CHO-K1 CHOP-promoter luciferase, tunicamycin-induced, 15-18 h; inhibition, % at 10 µM; actives 3.8% (n = 220,000);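 active = compounds that reduced the stress-induced luciferase reporter signal by more than about 70% of percent inhibition, limit read from the data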;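 also: 0% = tunicamycin plus vehicle and 100% = wells without tunicamycin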
NOD2 RIPK2 PPI – blocks binding of human NOD2 to RIPK2; O43353; CHO BLA complementation NOD2-RIPK2, CCF4 ratio; inhibition, % at 4.98 µM; actives 0.38% (n = 360,000); AID 624267; in the data active = inhibition above about 21%;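 also: 0% = vehicle only and 100% = reference blocker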
TLR4-MyD88 BLA – TLR4-MyD88 interaction inhibition in cells; O00206+Q99836; HeLa CL3-4 TLR4/MyD88 BLA complementation, FRET ratio; actives 0.18% (n = 200,000); AID 861; inhibition, % at 8.4 µM; in the data active = inhibition above about 25%;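 also: 0% = vehicle and 100% = reference inhibitor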
XBP1 UPR activ – adaptive UPR (XBP1) activation. CHO-XBP1 luciferase reporter, IRE1-XBP1 UPR activation, luminescence; percent of tunicamycin response, DMSO as zero. actives 0.33% (n = 330,000). activation, % at 20 µM. AID 463104;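 active = versus positive control, 20 µM dose yields 30% or more activation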;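 also: 100% = tunicamycin at 10 µg/mL and 0% = DMSO only wells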
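Signal: luciferase luminescence; Assay system: CHO-XBP1 luciferase reporter cells; Amount: one thousand reporter cells per well; Dosing: 20 µM single concentration, DMSO 1%; Benchmarks: high control tunicamycin 10 µg/mL final, low control DMSO vehicle only; Schedule: 6 h compound exposure at 37 °C, 5% CO2; Evaluation: percent activation relative to tunicamycin reference.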
TLR9-MyD88 block – TLR9-MyD88 interaction inhibition. Q9NR96+Q99836. CHO BLA complementation TLR9-MyD88, CCF4 FRET ratio. inhibition, % at 4.98 µM. actives 0.21% (n = 340,000). AID 504734;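 active = inhibition above the mean over all tested compounds plus 3 SD, cut at about 21% in these data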;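 also: 0% = DMSO only wells and 100% = clavulanate BLA inhibitor control wells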
CHOP UPR activ – activators of apoptotic arm of unfolded protein response (CHOP); actives 0.34% (n = 330,000); activation, % at 10 µM; AID 449763; CHO-CHOP luciferase reporter, UPR activation, luminescence; percent of tunicamycin response over DMSO baseline;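 active = at 10 µM dose, activation of 40% or more, normalized to positive control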;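 also: 100% = tunicamycin at 10 µg/mL and 0% = DMSO alone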
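Test system: CHO-CHOP cells, stable luciferase reporter of PERK-eIF2a-CHOP signalling | Quantity: 500 CHO-CHOP cells per well | Buffer or medium: F12 plus 10% serum | Compound dosing: 10 µM single point, 0.5% DMSO | Schedule: 6 h compound treatment, 37 °C | Signal: Luciferase luminescence | Control set: Tunicamycin high control, DMSO low control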
* = called active by the depositor; nt = not tested or not shown.

SMILES	CHOP inhibitor	NOD2 RIPK2 PPI	TLR4-MyD88 BLA	XBP1 UPR activ	TLR9-MyD88 block	CHOP UPR activ
Clc1nnc(N/N=C/c2ccccc2)c2ccccc12	75*	5	-10	2	-1	1
COc1ccc(C)cc1S(=O)(=O)N1CCN(C)CC1c1ccccc1 (stereo not given)	nt	-4	nt	-2	1	0
C=CCSc1nc2ccccc2n1C(=O)/C=C/c1ccc(OC)c(OC)c1	109*	2	-1	nt	0	nt
CCCCCCCc1c(C)nc(N2CCOCC2)[nH]c1=O	72*	-13	13	-2	6	-1
CN(C)C(=C(C#N)C#N)N1CCN(c2ccc(Cl)cc2)CC1	6	-3	-9	-3	-5	1
COc1ccc(C2=NNC(c3cc(Cl)cc4c3OCOC4)C2)c(O)c1 (stereo not given)	2	nt	5	1	nt	-1
CCOC(=O)C(CCCCOc1cccc(CC)c1)C(=O)OCC	71*	-2	-11	-2	-3	4
O=C(Nc1cc(C(F)(F)F)ccc1N1CCOCC1)C1Cc2ccccc2CN1C(=O)c1ccco1 (stereo not given)	72*	-6	8	-1	-6	-2
N/C(Cc1ccc(Cl)cc1)=N\OC(=O)Cc1ccc([N+](=O)[O-])cc1	2	5	-18	-2	-1	2
CC(=O)Oc1ccc(N2C(=O)C3C4C=CC(CO)(O4)C3C2=O)cc1 (stereo not given)	-24	9	1	-2	11	-1
COc1cc(N/N=C(\C)c2ccc(N)cc2)nc(-c2ccccc2)n1	81*	-4	-13	-2	0	2
CCCCCCn1c(CN2CCC(C)CC2)nc2c1c(=O)n(C)c(=O)n2C	76*	9	-12	-4	9	-1
O=C(NC(c1ccc(Cl)cc1)c1cnccn1)C1CCN(Cc2cccc(C(F)(F)F)c2)CC1 (stereo not given)	nt	-6	nt	nt	nt	nt
CC(=O)N(CCN(C(C)=O)c1ccccc1)c1ccccc1	-20	3	-13	0	-7	0
CCc1nnc(NS(=O)(=O)c2ccc(NC(=O)c3ccc([N+](=O)[O-])s3)cc2)s1	nt	-8	nt	nt	-7	nt
Cc1cc(Nc2cccc(F)c2)nc(NCc2ccccc2)n1	71*	1	1	-4	-5	3
CN1CCN(Cc2c(O)ccc3occ(C(=O)c4ccccc4)c23)CC1	21	-9	10	2	-4	3
COc1ccc(-c2cnnc(N/N=C/c3ccc(O)cc3)n2)cc1	81*	2	-2	10	0	5
CC1Cc2ccccc2N1S(=O)(=O)c1cccc(C(=O)NCCCO)c1 (stereo not given)	11	3	-8	-4	-8	-2
COc1ccc(C(=O)OCC2CC(c3ccccc3)N(C)O2)cc1 (stereo not given)	80*	5	-11	-1	-6	-1
COc1ccc(S(=O)(=O)Nc2ccccc2-c2nnn(CC(=O)Nc3ccccc3OC)n2)cc1	76*	2	-12	0	5	3
Cc1cccc(OCCCC(=O)O)c1C	70*	0	18	0	8	0
Cc1ccc(S(=O)(=O)NC(=O)NC2=NC(C)(C)N(c3ccc(Cl)c(Cl)c3)C(N)=N2)cc1	nt	-15	nt	nt	nt	nt
O=c1c2ccccc2sn1-c1nccs1	94*	18	1	nt	nt	nt
Cc1cn([C@H]2C[C@H](O)[C@@H](CNC(=O)[C@H](N)Cc3cscn3)O2)c(=O)[nH]c1=O	nt	-2	nt	nt	-6	nt
SMILES	CHOP inhibitor	NOD2 RIPK2 PPI	TLR4-MyD88 BLA	XBP1 UPR activ	TLR9-MyD88 block	CHOP UPR activ
C=CCN(c1ccccc1OC)S(=O)(=O)c1cccc(C(=O)OCC(=O)c2c[nH]c3ccccc23)c1	73*	-4	-13	0	-17	2
O=C(Nc1ccc2oc(-c3cccnc3)nc2c1)c1ccc(Br)o1	77*	4	-6	14	-6	0
C#CCN1C=CC(=O)[C@@H](OC(=O)Nc2ccc(Cl)cc2)[C@H]1c1ccccc1Br	nt	-3	nt	nt	3	nt
Cc1c(C(=O)NCc2cccnc2)oc2ccc(S(=O)(=O)N3CC(C)CC(C)C3)cc12 (stereo not given)	102*	7	-7	1	4	-2
CCOC(=O)c1c[nH]n2c(=S)ncnc12	nt	-2	nt	nt	-10	nt
CCCc1nn(-c2cc(Cl)ccc2OC)c2c1C(=O)CCC2	30	-6	-10	-5	10	1
OC(COC(c1ccc(Cl)cc1)c1ccc(Cl)cc1)CN1CCc2ccccc2C1 (stereo not given)	90*	-6	-2	2	-10	-2
CCOC(=O)[C@]12CCCC=C1N(Cc1ccccc1)C(=O)[C@H](CC(=O)NCCCCc1ccccc1)C2	nt	3	nt	nt	nt	nt
Cc1ccc(C(=O)/C=C/Nc2cccc(O)c2)cc1	60	2	3	-9	-3	-5
CC(C)OC(=O)CC(=O)CSc1nc2c(cc1C#N)CCCCCC2	31	-7	7	1	4	-1
CN(C)S(=O)(=O)c1ccc(C(=O)OCC(=O)Nc2sc3c(c2C#N)CCCCC3)cc1	-31	-8	-2	0	-29	4
O=C1NC(Cc2ccc(O)cc2)c2nc3ccc(Cl)cc3c(=O)n2-c2cc3ccccc3cc21 (stereo not given)	nt	-18	nt	nt	-8	nt
COc1ccc([C@H]2CC(=O)C[C@@H](CCn3nnc4ccccc43)O2)cc1	nt	-7	nt	nt	nt	nt
Cc1cccc(NC(=O)c2nc[nH]c2C(=O)NCC(=O)OC(C)(C)C)c1	58	-7	nt	1	-5	-1
COC(=O)c1sccc1NC(=S)N1CC(C)CC(C)C1 (stereo not given)	93*	-21	5	nt	-4	nt
O=C(Nc1nc(-c2ccccc2)cs1)c1cccc([N+](=O)[O-])c1	-10	-2	3	7	0	3
CCC(C(=O)OCC(=O)Nc1cc(Cl)cc(Cl)c1)c1ccccc1 (stereo not given)	92*	-16	5	-3	1	-2
COc1ccc(/C(C)=N/OC/C(O)=C(\C#N)c2nc3ccccc3[nH]2)c(OC)c1	95*	-2	11	1	5	1
NS(=O)(=O)c1ccc(NCc2cc(Cl)ccc2OCc2ccccc2F)cc1	70*	4	5	1	3	2
CCN1C(=O)C(CC(=O)Nc2ccc(F)cc2)N(CCCN2CCN(c3ccc(F)cc3)CC2)C1=S (stereo not given)	95*	8	-2	-2	3	-2
Cc1ccc(NC(=O)Nc2ccc(F)cc2)nc1	77*	9	-3	-1	13	4
NS(=O)(=O)c1ccc(NC(=S)N2CCN(c3ccc(Cl)c(Cl)c3)CC2)cc1	87*	-5	3	3	3	7

Assay outcomes (PubChem)
